From ChEMBL document CHEMBL1148390, “Structural analysis and optimization of NK(1) receptor antagonists through modulation of atropisomer interconversion properties” (J Med Chem, 2004) come the findings set out here.

The target in series [1] is T1, Substance-K receptor (Oryctolagus cuniculus) (UniProt P79218).
T1 sequence (whole entry): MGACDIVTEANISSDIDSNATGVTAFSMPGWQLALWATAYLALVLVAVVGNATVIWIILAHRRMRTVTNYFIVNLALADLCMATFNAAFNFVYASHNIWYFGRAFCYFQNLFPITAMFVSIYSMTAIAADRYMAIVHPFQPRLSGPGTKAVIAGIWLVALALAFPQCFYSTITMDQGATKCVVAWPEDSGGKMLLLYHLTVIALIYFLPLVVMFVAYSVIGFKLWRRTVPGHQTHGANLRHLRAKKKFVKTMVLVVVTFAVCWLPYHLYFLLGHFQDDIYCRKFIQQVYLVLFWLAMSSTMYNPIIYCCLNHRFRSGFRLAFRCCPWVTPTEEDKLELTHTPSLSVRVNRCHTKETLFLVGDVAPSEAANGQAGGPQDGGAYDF
The series is described as follows: In vitro binding affinity towards Tachykinin receptor 2 using rabbit pulmonary artery tissues. A digest of the protocol:
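Functional antagonism in isolated rabbit pulmonary artery (n = 2–6), reported as pKB. NK1 tested against agonist ASMSP with antagonist at 1 nM, or at 100 nM where antagonism was not purely competitive; NK2 tested against agonist BANK with antagonist at 1 μM. Where antagonism was not purely competitive, activity was taken as percent inhibition = 100 – maximum relaxation as % of control.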

For series [2], the system named is Substance-P receptor (Oryctolagus cuniculus). The series is described as follows: In vitro binding affinity towards Tachykinin receptor 1 was determined using rabbit pulmonary artery tissues.
Series [3] is described as follows: Half-life was measured in dogs after an oral dose of 10 uM/kg. Conditions: dog, in vivo. It is filed as ADME, organism-based, Canis lupus familiaris. The method, boiled down: (§1)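 Dogs (n = 3) dosed orally at 10–100 μmol/kg as a solution in 75% polyethylene glycol 400 in normal saline; iv bolus comparison at 1–10 μmol/kg. Blood taken via surgically implanted cannula or by venipuncture over 24 h; plasma analysed for unchanged compound by LC–MS.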

The nature of series [4]: Bioavailability was measured in dogs after an oral dose of 10 uM/kg. It is filed as ADME, organism-based, Canis lupus familiaris. Conditions: dog, in vivo, read-out: Bioavailabiility. A digest of the protocol: as §1
A short description of series [5]: Time for maximum plasma concentration was measured in dogs after an oral dose of 10 uM/kg. It is filed as ADME, organism-based, Canis lupus familiaris. Conditions: dog. The method, boiled down: as §1
Series [6] is described as follows: Maximum plasma concentration was measured in dogs after an oral dose of 10 umol/kg. It is filed as ADME, organism-based, Canis lupus familiaris. On the set-up: dose 10 umol/kg, route oral. Conditions: dog. The method, boiled down: as §1
The subject of series [7] is Gerbillinae. The series is described as follows: Percent inhibitory activity against ASMSP induced foot tapping response in gerbils after oral dose of 5 uM/kg. It is filed as functional. The method, boiled down:
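Gerbils given antagonist orally at 5 μmol/kg 6 h before central (CNS) administration of ASMSP (100 pmol). Foot-tapping response compared with vehicle-only control animals; result expressed as percent inhibition.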

Series [8] has as its target Substance-P receptor (Homo sapiens, UniProt P25103). The series is described as follows: In vitro binding affinity towards human Tachykinin receptor 1 was determined by using [3H]SP as a radioligand. A digest of the protocol:
(§2)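 Human tachykinin receptors stably expressed in mouse erythroleukemia (MEL) cells; NK3 construct differs from genomic sequence at AA439 (Cys vs Phe). Radioligand displacement: [3H]SP for NK1, [125I]NKA for NK2, [125I]MePheNKB for NK3; n ≥ 2 determinations.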

Series [9] deals with T2, Substance-K receptor (Homo sapiens, UniProt P21452).
T2 sequence (P21452 whole entry): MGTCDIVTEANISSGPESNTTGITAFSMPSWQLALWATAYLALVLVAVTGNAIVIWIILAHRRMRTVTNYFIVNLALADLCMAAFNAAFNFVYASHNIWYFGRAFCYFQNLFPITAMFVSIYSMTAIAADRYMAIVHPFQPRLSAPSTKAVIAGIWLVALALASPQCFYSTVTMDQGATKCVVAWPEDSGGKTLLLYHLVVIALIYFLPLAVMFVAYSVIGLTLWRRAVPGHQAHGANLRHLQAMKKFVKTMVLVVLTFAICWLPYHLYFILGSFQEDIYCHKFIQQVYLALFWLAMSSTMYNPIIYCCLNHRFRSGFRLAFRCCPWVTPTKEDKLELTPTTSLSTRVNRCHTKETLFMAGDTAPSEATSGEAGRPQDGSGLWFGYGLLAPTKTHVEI
The series is described as follows: In vitro binding affinity towards human Tachykinin receptor 2 was determined by using [125I]NKA as a radioligand. A digest of the protocol:
as §2

In series [10] the target is T3, Neuromedin-K receptor (Homo sapiens, UniProt P29371).
T3 sequence (P29371 whole entry): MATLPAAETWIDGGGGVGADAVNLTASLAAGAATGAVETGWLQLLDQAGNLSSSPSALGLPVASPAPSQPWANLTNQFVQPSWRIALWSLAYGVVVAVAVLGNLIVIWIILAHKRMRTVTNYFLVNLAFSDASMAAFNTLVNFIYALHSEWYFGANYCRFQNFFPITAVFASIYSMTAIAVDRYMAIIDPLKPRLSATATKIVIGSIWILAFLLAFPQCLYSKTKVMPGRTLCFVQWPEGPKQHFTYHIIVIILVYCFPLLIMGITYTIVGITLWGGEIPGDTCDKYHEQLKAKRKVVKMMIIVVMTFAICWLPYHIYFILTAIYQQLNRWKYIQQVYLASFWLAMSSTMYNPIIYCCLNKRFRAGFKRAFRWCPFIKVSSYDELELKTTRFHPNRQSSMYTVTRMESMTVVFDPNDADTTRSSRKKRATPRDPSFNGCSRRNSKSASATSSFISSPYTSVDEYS
The series is described as follows: In vitro binding affinity towards human Tachykinin receptor 3 was determined by using [125I]MePhe-NKB as a radioligand. A digest of the protocol: as §2

Series [11] in a line: Area under plasma concentration time curve was measured in dogs after an oral dose of 10 uM/kg. Conditions: dog. The class given is ADME, organism-based, Canis lupus familiaris. A digest of the protocol:
as §1

Chain of Substance-P receptor (P25103 whole entry): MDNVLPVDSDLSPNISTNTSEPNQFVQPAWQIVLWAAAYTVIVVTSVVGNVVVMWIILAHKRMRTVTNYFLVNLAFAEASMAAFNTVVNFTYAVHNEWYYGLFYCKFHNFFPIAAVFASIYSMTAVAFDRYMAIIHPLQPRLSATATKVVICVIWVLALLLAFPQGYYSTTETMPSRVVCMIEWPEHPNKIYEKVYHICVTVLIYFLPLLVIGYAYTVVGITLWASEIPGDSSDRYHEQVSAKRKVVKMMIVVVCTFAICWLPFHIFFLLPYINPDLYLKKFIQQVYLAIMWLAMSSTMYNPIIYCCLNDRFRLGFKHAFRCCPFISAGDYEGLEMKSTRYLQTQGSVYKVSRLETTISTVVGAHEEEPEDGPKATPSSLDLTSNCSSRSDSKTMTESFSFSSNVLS

Regarding `CC(C)Cc1c(C#N)cc2ccccc2c1C(=O)N(C)C[C@@H](CCN1CCC(c2ccccc2[S@+](C)[O-])CC1)c1ccc(Cl)c(Cl)c1`, the pKB is 6.35 in series [1] and 7.23 in [2].

With `CCCc1c(C#N)cc2ccccc2c1C(=O)N(C)C[C@@H](CCN1CCC(c2ccccc2[S@+](C)[O-])CC1)c1ccc(Cl)c(Cl)c1`, the pKB in [1] came to 6.72; in series [2], 7.8.

On to `CN(C[C@@H](CCN1CCC(c2ccccc2[S@+](C)[O-])CC1)c1ccc(Cl)c(Cl)c1)C(=O)c1c(-c2ccccc2)c(C#N)cc2ccccc12`, for which the pKB in [1] is 7.27; in series [2], 7.39.

On to `CN(C[C@@H](CCN1CCC(c2ccccc2[S@+](C)[O-])CC1)c1ccc(Cl)c(Cl)c1)C(=O)c1cc(C#N)cc2ccccc12`, for which the pKB in series [1] worked out at 8.3.

For the compound `Cc1c(C#N)cc2ccccc2c1C(=O)N(C)C[C@@H](CCN1CCC(c2ccccc2[S@+](C)[O-])CC1)c1ccc(Cl)c(Cl)c1`, the pKB was 7.1 in series [1] and 9.06 in series [2].

In series [3], `CCc1c(C#N)cc2ccccc2c1C(=O)N(C)C[C@@H](CCN1CCC(c2ccccc2[S@+](C)[O-])CC1)c1ccc(Cl)c(Cl)c1` (stereo in doubt; 3) [listing 1 of 2 here] showed a half-life of 5.9 h. The bioavailability in series [4] turned out to be 37.3%. Besides, the Tmax in [5] was determined as 4 h. In addition, in series [6], the Cmax was determined as 662 ng/mL. For the same compound, in series [7], the Inhibition stood at 33%. Besides, the Ki in [8] is 1.24 nM; in series [9] it was 37 nM; in [10], 97 nM. In series [11], this compound came in with an AUC of 6130 ng·h/mL.

With `CCc1c(C#N)cc2ccccc2c1C(=O)N(C)C[C@@H](CCN1CCC(c2ccccc2[S@+](C)[O-])CC1)c1ccc(Cl)c(Cl)c1` (stereo in doubt; 3) [listing 2 of 2 here], the pKB in series [1] was found to be 7.31.

As to `CCc1c(C#N)cc2ccccc2c1C(=O)N(C)C[C@@H](CCN1CCC(c2ccccc2[S@+](C)[O-])CC1)c1ccc(Cl)c(Cl)c1` (stereo in doubt; form 1) [listing 1 of 2 here], the Inhibition in series [7] is on record as 1.4%. Further, the Ki was found to be 1.71 nM in [8] and 23 nM in [9].

Turning to `CCc1c(C#N)cc2ccccc2c1C(=O)N(C)C[C@@H](CCN1CCC(c2ccccc2[S@+](C)[O-])CC1)c1ccc(Cl)c(Cl)c1` (stereo in doubt; form 1) [listing 2 of 2 here], in [1], the pKB came to 7.11.

The compound `CCc1c(C#N)cc2ccccc2c1C(=O)N(C)C[C@@H](CCN1CCC(c2ccccc2[S@+](C)[O-])CC1)c1ccc(Cl)c(Cl)c1` (stereo in doubt; form 2) [listing 1 of 2 here] displayed an Inhibition in series [7] of 91%. Also, the Ki is 6.94 nM in series [8] and 33 nM in series [9].

Take `CCc1c(C#N)cc2ccccc2c1C(=O)N(C)C[C@@H](CCN1CCC(c2ccccc2[S@+](C)[O-])CC1)c1ccc(Cl)c(Cl)c1` (stereo in doubt; form 2) [listing 2 of 2 here]: the pKB in series [1] came to 6.25.

In the case of `CCc1c(C#N)cc2ccccc2c1C(=O)N(C)C[C@@H](CCN1CCC(c2ccccc2[S@+](C)[O-])CC1)c1ccc(Cl)c(Cl)c1` (stereo in doubt; form 3) [listing 1 of 2 here], in [7], the Inhibition is listed as 0.3%. The Ki was 2.94 nM in [8] and 22 nM in [9].

For `CCc1c(C#N)cc2ccccc2c1C(=O)N(C)C[C@@H](CCN1CCC(c2ccccc2[S@+](C)[O-])CC1)c1ccc(Cl)c(Cl)c1` (stereo in doubt; form 3) [listing 2 of 2 here], the pKB in [1] is 6.83.

In [7], `CCc1c(C#N)cc2ccccc2c1C(=O)N(C)C[C@@H](CCN1CCC(c2ccccc2[S@+](C)[O-])CC1)c1ccc(Cl)c(Cl)c1` (stereo in doubt; form 4) came in with an Inhibition of 13%. Moreover, the figures for the Ki in [8] and in [9] were 0.4 nM and 35 nM, respectively.
